One molecule from ChEMBL document CHEMBL5661977, “BI 6727, a Polo-like kinase inhibitor with improved pharmacokinetic profile and broad antitumor activity” (Clin Cancer Res, 2009) can be followed below.

Calls of active or inactive are those of the source. The calls are words filed in the database; no cut-off is given here.

Series [1] deals with NCI-H460. The experiment in a line: Antimitotic activity against human NCI-H460 cells assessed as inhibition of cell proliferation incubated for 72 hrs by Alamar blue based fluorescence spectrophotometric analysis. It counts as functional. Particulars: NCI-H460, 72 h. In short, it runs like this:
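Cancer cell lines were cultured per supplier instructions and exposed to various inhibitor concentrations for 72 h. Growth was read as Alamar blue conversion by fluorescence. EC50 (50% growth inhibition) was extrapolated from the dose-response curve fit.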
In general terms: The colour change of resazurin is a common sign of viable cells or microbes.

In series [2] the test system is NCI-H460. Put plainly: Antimitotic activity against human NCI-H460 cells assessed as accumulation of monopolar spindles at 100 nmol/L incubated for 24 hrs by immunofluorescence analysis. In kind it is functional, cell-based. In short, it runs like this:
(§1)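 NCI-H460 cells on chamber slides were treated next day for 24 h with inhibitor or 0.1% DMSO vehicle. They were fixed and permeabilized with 4% formaldehyde/Triton X-100 for 5 min at RT, then stained with anti-tubulin and anti-phospho-Ser10 histone H3 (1:500 in PBS/2% BSA) plus DAPI 0.05 µg/mL. Imaged by fluorescence microscopy.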

In series [3] the test system is NCI-H460. The experiment in a line: Antimitotic activity against human NCI-H460 cells assessed as histone H3 phosphoserine 10 level at 100 nmol/L incubated for 24 hrs by immunofluorescence analysis. It counts as functional, cell-based. In short, it runs like this: as §1
The subject of series [4] is NCI-H460. The experiment in a line: Antimitotic activity against human NCI-H460 cells assessed as G2-M arrest with apoptosis at 100 nmol/L incubated for 24 hrs by PI staining based flow cytometric analysis. In kind it is functional, cell-based. In short, it runs like this:
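Log-phase NCI-H460 cells were treated with 0.1% DMSO or inhibitor (dose series for 24 h; 100 nmol/L time course at 0, 24, 48, 72 h). Cells were fixed in 80% ethanol, permeabilized with 0.25% Triton X-100 for 5 min, then given 0.1% RNase plus 10 µg/mL propidium iodide for 20 min at RT. DNA content was read by flow cytometry.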

Series [5] can be described thus: Volume of distribution at steady state in Wistar rat at 10 mg/kg, iv by HPLC-MS/MS analysis. In kind it is ADME, organism-based. Particulars: in vivo, read-out: Vdss. In short, it runs like this: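 Male Wistar Crl:WI (Han) rats, n = 4, given a single 5-min i.v. infusion. BI 6727 measured in EDTA plasma at various times after the infusion started, by HPLC-MS/MS with internal standard. Parameters came from noncompartmental analysis. Terminal half-life was taken from the last two time points after i.v. dosing.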

Series [6] in a line: Tmax in Wistar rat at 30 mg/kg, po by HPLC-MS/MS analysis. As to conditions: in vivo. It counts as ADME, organism-based. In short, it runs like this: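 Single oral gavage of BI 6727 suspended in 0.5% hydroxyethyl-cellulose (10 mL/kg) to female nude mice or male Wistar rats. EDTA plasma levels measured over time by HPLC-MS/MS with internal standard. AUC0-24 by trapezoidal rule. Parameters from noncompartmental analysis.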

Series [7] in a line: Cmax in BomTac:NMRI-Foxn1nu mouse at 35 mg/kg, iv by HPLC-MS/MS analysis. In kind it is ADME, organism-based. Particulars: in vivo. In short, it runs like this:
(§2)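 Female nude mice, n = 3, single i.v. dose (vehicle 0.1 N HCl diluted with 0.9% NaCl, 10 mL/kg). BI 6727 measured in EDTA plasma at several times by HPLC-MS/MS with internal standard. Parameters came from noncompartmental analysis. Terminal half-life was taken from the last two time points after i.v. dosing.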

Series [8] is described as follows: Clearance in BomTac:NMRI-Foxn1nu mouse at 35 mg/kg, iv by HPLC-MS/MS analysis. In kind it is ADME, organism-based. As to conditions: in vivo. In short, it runs like this:
as §2

The nature of series [9]: Volume of distribution at steady state in BomTac:NMRI-Foxn1nu mouse at 35 mg/kg, iv by HPLC-MS/MS analysis. As to conditions: in vivo, read-out: Vdss. It counts as ADME, organism-based. In short, it runs like this: as §2
Series [10] in a line: Oral bioavailability in dog by HPLC-MS/MS analysis. Particulars: in vivo. It counts as ADME, organism-based, Canis lupus familiaris.
In series [11] the test system is HCT-116. The experiment in a line: Antitumor activity against human HCT-116 cells xenografted in BomTac:NMRI-Foxn1nu mouse assessed as T/C at 25 mg/kg, iv administered twice a week upto 6 weeks relative to control. It counts as functional. In a few lines:
(§3)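 Female nude mice bore s.c. HCT 116 (2×10^6 cells), NCI-H460 (1×10^6 cells) or serially transplanted CXB1 tumor pieces. At ~50–100 mm³, mice were randomized into groups of 10 and dosed i.v. (0.1 N HCl/saline) or by gavage (0.5% hydroxyethyl-cellulose) at 10 mL/kg. Calipers read thrice weekly, volume = length×width²×π/6. T/C from median volumes on the last day.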
(Xenograft models place foreign cells or tissue in a host animal.)

The subject of series [12] is HCT-116. The experiment in a line: Antitumor activity against human HCT-116 cells xenografted in BomTac:NMRI-Foxn1nu mouse assessed as T/C at 20 mg/kg, iv administered once a week upto 6 weeks relative to control. It counts as functional. In short, it runs like this: as §3
Series [13] deals with HCT-116. The experiment in a line: Antitumor activity against human HCT-116 cells xenografted in BomTac:NMRI-Foxn1nu mouse assessed as T/C at 7 mg/kg, po administered daily upto 6 weeks relative to control. In kind it is functional. In short, it runs like this:
as §3

Series [14] relates to NCI-H460. The experiment in a line: Antitumor activity against human NCI-H460 cells xenografted in BomTac:NMRI-Foxn1nu mouse assessed as T/C at 70 mg/kg, po administered once a week upto 6 weeks relative to control. In kind it is functional. In short, it runs like this: as §3
Series [15] in a line: Antitumor activity against human CXB1 cells xenografted in BomTac:NMRI-Foxn1nu mouse assessed as T/C at 15 mg/kg, iv administered twice a week upto 6 weeks relative to control. It counts as functional, CXB1 cell. In short, it runs like this:
as §3

A short description of series [16]: AUC (0 to 24 hrs) in human HCT-116 cells xenografted in BomTac:NMRI-Foxn1nu mouse at 15 mg/kg, iv administered twice a week upto 6 weeks by HPLC-MS/MS analysis. It counts as ADME, organism-based. Particulars: in vivo, 1008 h.
A short description of series [17]: AUC (0 to 24 hrs) in human HCT-116 cells xenografted in BomTac:NMRI-Foxn1nu mouse at 25 mg/kg, po administered twice a week upto 6 weeks by HPLC-MS/MS analysis. Particulars: in vivo, 1008 h. It counts as ADME, organism-based.
Series [18] in a line: AUC (0 to 24 hrs) in human HCT-116 cells xenografted in BomTac:NMRI-Foxn1nu mouse at 7 mg/kg, po administered daily upto 6 weeks by HPLC-MS/MS analysis. In kind it is ADME, organism-based. Particulars: in vivo, 1008 h.
A short description of series [19]: AUC (0 to 24 hrs) in human NCI-H460 cells xenografted in BomTac:NMRI-Foxn1nu mouse at 10 mg/kg, po administered daily upto 6 weeks by HPLC-MS/MS analysis. As to conditions: in vivo, 1008 h. In kind it is ADME, organism-based.
The subject of series [20] is HCT-116. The experiment in a line: Antitumor activity against human HCT-116 cells xenografted in BomTac:NMRI-Foxn1nu mouse assessed as […] in tumor size at 20 mg/kg, iv administered twice a week on consecutive days. In kind it is functional, organism-based.
The test system of series [21] is HCT-116. Put plainly: Antitumor activity against human HCT-116 cells xenografted in BomTac:NMRI-Foxn1nu mouse assessed as mitotic index in small intestine at 40 mg/kg, iv. It counts as functional, organism-based. In a few lines: (§4)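 Female nude mice bore s.c. HCT 116 tumors (~200 mm³) and received a single i.v. 40 mg/kg dose or vehicle (n=3 per group per time). Tumor, small intestine and large intestine were taken at 6, 24 and 48 h. Frozen sections were stained for pSer10 histone H3 (immunoperoxidase) or by TUNEL. Positive area was calculated as % of tumor cell area; Student's t test.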

Series [22] has as its system HCT-116. The experiment in a line: Antitumor activity against human HCT-116 cells xenografted in BomTac:NMRI-Foxn1nu mouse assessed as mitotic index in large intestine at 40 mg/kg, iv. It counts as functional, organism-based. In short, it runs like this: as §4
Series [23] deals with HCT-116. Put plainly: Antitumor activity against human HCT-116 cells xenografted in BomTac:NMRI-Foxn1nu mouse assessed as the number of apoptotic cells in small intestine at 40 mg/kg, iv. In kind it is functional, organism-based. In short, it runs like this: as §4

As for `CC[C@@H]1C(=O)N(C)c2cnc(Nc3ccc(C(=O)N[C@H]4CC[C@H](N5CCN(CC6CC6)CC5)CC4)cc3OC)nc2N1C(C)C` [VOLASERTIB], in [1], the EC50 (usually the concentration needed to bring the measured effect to its halfway point) was 21 nM. The result in [2], in series [3], in [4] and in [20] was Active. In addition, the Vd worked out at 22 L/kg in [5] and 7.6 L/kg in series [9]. Moreover, in series [6], the time to peak (Tmax) (usually the time from dosing to the highest level) was 6.7 h. The Cmax (in general, the highest concentration seen after dosing) in [7] is 7.1 µM. Moreover, the clearance (commonly a measure of how efficiently the substance is removed, as volume per time) in [8] was determined as 10 mL/min/kg. Moreover, the bioavailability (as a rule, dose-corrected exposure relative to a reference, in per cent) in [10] came out at 53%. In addition, the T/C (as a rule, the result in the treated group divided by that in the control group, in per cent) was determined as 0.3% in series [11]; 9% in series [12]; 3% in series [13]; 20% in series [14]; 12% in series [15]. The AUC (usually concentration integrated over time) in [16] was 37 µM·h; in series [17] it was 43 µM·h; in [18], 44 µM·h; in series [19] it was 61 µM·h. Besides, the outcome in series [21], in series [22] and in series [23] was inactive.
